Test results published in ChEMBL document CHEMBL1136923, “Highly potent, orally available anti-inflammatory broad-spectrum chemokine inhibitors” (J Med Chem, 2009).

Columns and labels:
[1] = molecular target: T1, C-C chemokine receptor type 1 (Homo sapiens) (UniProt P32246); assay: Antagonist activity at CCR1 in human THP1 cells assessed as inhibition of CCL3-induced chemotaxis after 2 hrs by microtiter format trans-well migration assay; type: functional, cell-based; conditions: THP-1
T1 sequence (whole entry): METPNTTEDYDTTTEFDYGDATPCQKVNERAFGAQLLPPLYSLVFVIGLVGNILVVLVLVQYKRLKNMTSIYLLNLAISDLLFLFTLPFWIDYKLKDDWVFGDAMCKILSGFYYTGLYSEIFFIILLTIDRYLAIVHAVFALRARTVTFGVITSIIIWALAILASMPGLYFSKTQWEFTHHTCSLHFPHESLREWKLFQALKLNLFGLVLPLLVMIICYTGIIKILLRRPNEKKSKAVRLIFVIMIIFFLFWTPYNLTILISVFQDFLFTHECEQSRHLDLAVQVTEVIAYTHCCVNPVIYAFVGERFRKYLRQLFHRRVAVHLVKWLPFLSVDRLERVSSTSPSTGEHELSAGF
How it was run: (§1)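 Microtiter trans-well migration assay in Gey's balanced salt solution with 1 mg/mL endotoxin-free BSA, no fetal calf serum. Migration ran 2 h at 37 °C. Compounds dissolved in DMSO and added to both top and bottom compartments, final DMSO 1%.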

[2] = molecular target: C-X-C chemokine receptor type 4 (Homo sapiens) (UniProt P61073); assay: Antagonist activity at CXCR4 in human THP1 cells assessed as inhibition of CXCL12-induced chemotaxis after 2 hrs by microtiter format trans-well migration assay; type: functional, cell-based; conditions: THP-1; how it was run: as §1
Sequence of C-X-C chemokine receptor type 4 (Homo sapiens) (P61073 whole entry): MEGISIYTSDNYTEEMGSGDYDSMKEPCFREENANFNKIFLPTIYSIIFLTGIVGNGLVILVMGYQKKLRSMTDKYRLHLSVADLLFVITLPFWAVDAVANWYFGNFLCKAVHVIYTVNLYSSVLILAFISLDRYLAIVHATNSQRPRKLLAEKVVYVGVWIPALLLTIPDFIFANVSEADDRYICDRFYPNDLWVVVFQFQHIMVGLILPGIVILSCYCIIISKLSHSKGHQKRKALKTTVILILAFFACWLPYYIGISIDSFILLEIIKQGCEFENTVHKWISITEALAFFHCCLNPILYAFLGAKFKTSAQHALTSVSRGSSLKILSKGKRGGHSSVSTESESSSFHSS

[3] = molecular target: C-C chemokine receptor type 2 (Homo sapiens) (UniProt P41597); assay: Antagonist activity at CCR2 in human THP1 cells assessed as inhibition of CCL2-induced chemotaxis at 100 nM after 2 hrs by microtiter format trans-well migration assay; type: functional, cell-based; conditions: THP-1; how it was run: as §1
Sequence of C-C chemokine receptor type 2 (Homo sapiens) (P41597 whole entry, looked up): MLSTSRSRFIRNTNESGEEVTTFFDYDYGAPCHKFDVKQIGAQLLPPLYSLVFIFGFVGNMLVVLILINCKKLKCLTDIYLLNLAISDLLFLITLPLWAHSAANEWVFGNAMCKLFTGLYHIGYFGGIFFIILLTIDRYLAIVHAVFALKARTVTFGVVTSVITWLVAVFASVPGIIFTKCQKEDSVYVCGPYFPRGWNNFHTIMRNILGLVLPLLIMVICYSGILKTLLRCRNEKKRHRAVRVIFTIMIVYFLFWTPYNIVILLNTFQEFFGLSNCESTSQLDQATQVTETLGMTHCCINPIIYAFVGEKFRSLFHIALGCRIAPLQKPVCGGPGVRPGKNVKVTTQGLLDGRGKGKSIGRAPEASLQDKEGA

[4] = molecular target: T1, C-C chemokine receptor type 1 (Homo sapiens); assay: Antagonist activity at CCR1 in human THP1 cells assessed as inhibition of CCL3-induced chemotaxis at 1 nM after 2 hrs by microtiter format trans-well migration assay; type: functional, cell-based; conditions: THP-1; how it was run: as §1
[5] = molecular target: C-C chemokine receptor type 5 (Homo sapiens) (UniProt P51681); assay: Antagonist activity at CCR5 in human THP1 cells assessed as inhibition of CCL5-induced chemotaxis at 1000 nM after 2 hrs by microtiter format trans-well migration assay; type: functional, cell-based; conditions: THP-1; how it was run: as §1
Sequence of C-C chemokine receptor type 5 (Homo sapiens) (P51681 whole entry, looked up): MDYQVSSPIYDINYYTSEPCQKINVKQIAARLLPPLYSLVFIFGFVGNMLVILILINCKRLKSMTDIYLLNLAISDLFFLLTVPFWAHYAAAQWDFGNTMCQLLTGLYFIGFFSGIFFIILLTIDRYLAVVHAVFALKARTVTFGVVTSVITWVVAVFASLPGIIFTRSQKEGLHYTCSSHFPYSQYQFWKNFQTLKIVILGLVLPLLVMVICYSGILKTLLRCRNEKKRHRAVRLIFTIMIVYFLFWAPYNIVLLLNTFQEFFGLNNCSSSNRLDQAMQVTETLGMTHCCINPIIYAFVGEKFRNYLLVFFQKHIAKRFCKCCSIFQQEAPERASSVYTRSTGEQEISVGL

[6] = molecular target: C-X-C chemokine receptor type 4 (Homo sapiens) (UniProt P61073); assay: Antagonist activity at CXCR4 in human THP1 cells assessed as inhibition of CXCL12-induced chemotaxis at 1000 nM after 2 hrs by microtiter format trans-well migration assay; type: functional, cell-based; conditions: THP-1; how it was run: as §1
[7] = Antagonist activity at Interleukin-8 receptor in human PMNC assessed as inhibition of CXCL8-induced chemotaxis at 10 nM after 2 hrs by microtiter format trans-well migration assay; type: functional; how it was run: as §1
[8] = Antagonist activity at Interleukin-8 receptor in human PMNC assessed as inhibition of CXCL8-induced chemotaxis at 1 nM after 2 hrs by microtiter format trans-well migration assay; type: functional; how it was run: as §1
[9] = Antagonist activity at Interleukin-8 receptor in human PMNC assessed as inhibition of CXCL8-induced chemotaxis at 0.1 nM after 2 hrs by microtiter format trans-well migration assay; type: functional; how it was run: as §1
[10] = Antagonist activity at Interleukin-8 receptor in human PMNC assessed as inhibition of CXCL8-induced chemotaxis at 0.01 nM after 2 hrs by microtiter format trans-well migration assay; type: functional; how it was run: as §1
[11] = molecular target: T2, C5a anaphylatoxin chemotactic receptor 1 (Homo sapiens) (UniProt P21730); assay: Antagonist activity at C5a receptor in human PMNC assessed as inhibition of C5a-induced chemotaxis at 10 nM after 2 hrs by microtiter format trans-well migration assay; type: functional; how it was run: as §1
T2 sequence (whole entry): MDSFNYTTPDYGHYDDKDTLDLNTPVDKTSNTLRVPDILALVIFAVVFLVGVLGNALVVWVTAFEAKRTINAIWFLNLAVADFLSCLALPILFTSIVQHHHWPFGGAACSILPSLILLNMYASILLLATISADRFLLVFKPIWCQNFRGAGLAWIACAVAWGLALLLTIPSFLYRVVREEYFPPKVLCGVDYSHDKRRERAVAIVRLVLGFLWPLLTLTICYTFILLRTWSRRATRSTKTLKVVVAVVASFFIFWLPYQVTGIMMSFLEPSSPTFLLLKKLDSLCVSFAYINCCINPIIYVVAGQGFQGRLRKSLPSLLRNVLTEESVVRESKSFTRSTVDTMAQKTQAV

[12] = molecular target: T2, C5a anaphylatoxin chemotactic receptor 1 (Homo sapiens); assay: Antagonist activity at C5a receptor in human PMNC assessed as inhibition of C5a-induced chemotaxis at 1 nM after 2 hrs by microtiter format trans-well migration assay; type: functional; how it was run: as §1
[13] = molecular target: T2, C5a anaphylatoxin chemotactic receptor 1 (Homo sapiens); assay: Antagonist activity at C5a receptor in human PMNC assessed as inhibition of C5a-induced chemotaxis at 0.01 nM after 2 hrs by microtiter format trans-well migration assay; type: functional; how it was run: as §1
THP-1 [14] = assay: Endogenous chemoattractant activity at human THP1 cells assessed as cell migration at 1000 uM after 2 hrs by microtiter format trans-well migration assay; type: functional
[15] = Antagonist activity at Interleukin-8 receptor in human PMNC assessed as inhibition of CXCL8-induced chemotaxis at 1000 nM after 2 hrs by microtiter format trans-well migration assay; type: functional; how it was run: as §1
THP-1 [16] = assay: Endogenous chemoattractant activity at human THP1 cells assessed as cell migration at 10 uM after 2 hrs by microtiter format trans-well migration assay; type: functional
THP-1 [17] = assay: Endogenous chemoattractant activity at human THP1 cells assessed as cell migration at 0.01 nM after 2 hrs by microtiter format trans-well migration assay; type: functional
THP-1 [18] = assay: Toxicity in human THP1 cells assessed as change in cell size at 1000 nM by forward scatter flow cytometry relative to control; type: cell-based; conditions: thp-1, 1 µM
THP-1 [19] = assay: Toxicity in human THP1 cells assessed as change in cell size at 0.1 nM by forward scatter flow cytometry relative to control; type: cell-based; conditions: thp-1, 0.0001 µM
THP-1 [20] = assay: Cytotoxicity against human THP1 cells up to 100 uM by trypan blue exclusion assay; type: cell-based
Mus musculus [21] = assay: Antiinflammatory activity in mouse assessed as inhibition of LPS-induced TNFalpha upregulation at 0.075 mg, sc measured 2 hrs after LPS challenge; type: functional
How it was run: (§2)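 Murine sublethal endotoxemia: LPS given intraperitoneally, with serum TNF-α measured 2 h after the LPS injection as the end point. Compound was given subcutaneously or orally. Vehicle was 0.6% DMSO and 1% carboxymethylcellulose (final concentrations) in sterile water. Effect is reported as % relative to control.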

Mus musculus [22] = assay: Antiinflammatory activity in mouse assessed as inhibition of LPS-induced TNFalpha upregulation at 0.0075 mg, po measured 2 hrs after LPS challenge; type: functional; how it was run: as §2
Mus musculus [23] = assay: Antiinflammatory activity in mouse assessed as inhibition of LPS-induced TNFalpha upregulation at 0.025 mg, po measured 2 hrs after LPS challenge; type: functional; how it was run: as §2
Mus musculus [24] = assay: Antiinflammatory activity in mouse assessed as inhibition of LPS-induced TNFalpha upregulation at 0.075 mg, po measured 2 hrs after LPS challenge; type: functional; how it was run: as §2
Mus musculus [25] = assay: Antiinflammatory activity in po dosed mouse assessed as inhibition of LPS-induced TNFalpha upregulation measured 2 hrs after LPS challenge; type: functional

CCCCCCCCCCC(C)(C)C(=O)N[C@H]1CCCCNC1=O
ED50 [1]: 0.15 nM | ED50 [2]: 1 nM | inhibition [3]: 93% | inhibition [4]: 92.5% | inhibition [5]: 100% | inhibition [6]: 112% | inhibition at 0.01 µM [7]: 121% | inhibition at 0.001 µM [8]: 71% | inhibition at 0.0001 µM [9]: 12.5% | inhibition at 10 pM [10]: -12% | inhibition [11]: -3% | inhibition [12]: 17.5% | inhibition [13]: 20% | Activity (THP-1 [14]): 1602% | inhibition at 1 µM [15]: 122% | Activity (THP-1 [16]): 2540% | Activity (THP-1 [17]): 5337% | fold change (FC) (THP-1 [18]): 1.05 | fold change (FC) (THP-1 [19]): 1.04 | Activity (THP-1 [20]): Non-toxic | inhibition (INH) (Mus musculus [21]): 66% | inhibition (INH) (Mus musculus [22]): 12% | inhibition (INH) (Mus musculus [23]): 44% | inhibition (INH) (Mus musculus [24]): 80% | ED50 (Mus musculus [25]): 0.3 mg/kg
